Assay results taken from ChEMBL document CHEMBL1125251, “4'-Hydroxy-3-methoxyflavones with potent antipicornavirus activity” (J Med Chem, 1991).
Converted amounts (≈) assume the structure as drawn.

How the values were obtained:
Enterovirus C [1] = assay: Minimal dose which produces titer reduction at 10 ug/mL (mD RF10e3); type: functional
Enterovirus C [2] = assay: The ratio of the poliovirus viral titer of the virus control (reduction factor) to the viral titer in the presence of the maximal non-toxic dose (RF MNTD); type: functional
Outline: (§1)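 Poliovirus type 1 Brunhilde 1A/S3 in Vero monolayers. Serial 10-fold virus dilutions adsorbed 1 h at 37 °C, then serial 2-fold compound dilutions were added. Incubated at 37 °C and scored for CPE by light microscopy, with a 3-day readout. Titer reduction is control/treated TCD50/mL. ED99 is the minimum concentration inhibiting 99% of virus. Virus, cell and compound controls were included.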

Enterovirus C [3] = assay: Maximal non-toxic dose (MNTD) that shows antiviral activity.; type: functional
Outline: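 End-point titration. Poliovirus type 1 Brunhilde was run in Vero cells at 37 °C with a 3-day read. Rhinovirus 15 was run in human skin fibroblasts at 33 °C with a 7-day read. Monolayers got serial 10-fold virus dilutions and adsorbed 1 h at 37 °C, then serial 2-fold compound dilutions (DMSO stock in maintenance medium). CPE was read by light microscopy. RF = control titer (TCD50/mL) / titer at maximal nontoxic dose.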

[4] = Therapeutic Index measured as the ratio of CyD50(polio) / ED99(polio) values; type: organism-based; conditions: enterovirus c; read-out: Therapeutic index 99
Outline: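 TI99 = CyD50/ED99 for poliovirus. ED99 came from end-point titration in Vero cells at 37 °C over 3 days. CyD50 came from Vero cell growth: 10⁶ cells were given serial 2-fold compound dilutions in quadruplicate for 6 days at 37 °C, then trypsinized, counted and reseeded, repeated five times. Generation time was calculated per concentration.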

[5] = Cytotoxic dose at which 50% growth of normal cells is inhibited; type: cell-based; conditions: chlorocebus sabaeus, Vero cells; read-out: CyD50
Outline: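 Cell-growth cytotoxicity in Vero cells or human skin fibroblasts. Serial 2-fold dilutions in M-199 with 6% newborn calf serum were added in quadruplicate to 10⁶ cells and held 6 days at 37 °C. Cells were trypsinized, counted and reseeded with compound, repeated five times. Generation time was calculated per concentration. CyD50 = lowest concentration at least doubling generation time versus untreated cells.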

Enterovirus C [6] = assay: Minimum drug concentration at which 99% of the polio virus is inhibited; type: functional; outline: as §1

Structure (SMILES) | Minimal dose (Enterovirus C [1]) [µg/mL] | Reduction factor (Enterovirus C [2]) | Max non-toxic dose (Enterovirus C [3]) [µg/mL] | selectivity ratio [4] | CC50 [5] [µg/mL] | ED99 (Enterovirus C [6]) [µg/mL]
COc1c(-c2ccc(OC(C)=O)c(OC(C)=O)c2)oc2cc(OC(C)=O)cc(OC(C)=O)c2c1=O | 2 | 1000000 | >50 | – | – | –
COc1c(-c2ccc(O)cc2)oc2cc(O)cc(O)c2c1=O [ISOKAEMPFERIDE] | 0.25 | 1000000 | 10 | 50 | 10 (≈ 33.3 µM) | 0.2
COc1c(O)cc2oc(-c3ccc(O)cc3)c(OC)c(=O)c2c1O [3,6-DIMETHOXY KAEMPFEROL] | 1 | 100000 | 20 | 50 | 25 (≈ 75.7 µM) | 0.5
COc1ccc2oc(-c3ccc(O)cc3)c(OC)c(=O)c2c1 | – | – | 50 | 8 | 200 (≈ 670 µM) | 25
COc1ccc(-c2oc3c(OC)c(OC)c(OC)c(O)c3c(=O)c2OC)cc1OC | 50 | 10000 | 50 | – | – | –
COc1ccc(-c2oc3cc(OC)cc(O)c3c(=O)c2OC)cc1 | – | 1 | >50 | – | – | –
COc1ccc(-c2oc3cc(O)cc(O)c3c(=O)c2OC)cc1OC | 2.5 | – | 50 | – | – | –
COc1ccc(-c2oc3c(OC)c(OC)cc(O)c3c(=O)c2OC)cc1 | – | – | 7.5 | – | – | –
COc1c(-c2ccc(O)cc2)oc2cc(F)ccc2c1=O | – | 1000 | 10 | 2.5 | 25 (≈ 87.3 µM) | 10
COc1ccc(-c2oc3c(OC)c(OC)c(OC)c(OC)c3c(=O)c2OC)cc1OC [3,5,6,7,8,3',4'-HEPTAMETHOXYFLAVONE] | 25 | 100000 | 50 | – | – | –
COc1ccc(-c2oc3cc(OC)c(OC)cc3c(=O)c2OC)cc1OC | 50 | 10000 | 50 | – | – | –
COc1c(-c2ccc(Cl)cc2)oc2cc(C)ccc2c1=O | – | 1 | 25 | – | 100 (≈ 333 µM) | <1000
COc1ccc(-c2oc3c(OC)c(O)cc(O)c3c(=O)c2OC)cc1 | – | 1 | >10 | – | – | –
COc1ccc(-c2oc3cc(C)ccc3c(=O)c2OC)cc1 | – | 1 | 100 | – | – | –
COc1ccc(-c2oc3cccc(OC)c3c(=O)c2OC)cc1 | – | 1 | 100 | – | – | –
COc1ccc(-c2oc3cc(O)cc(O)c3c(=O)c2OC)cc1 [ERMANIN] | 5 | – | 10 | 10 | 50 (≈ 159 µM) | 5
COc1c(-c2ccc(O)cc2)oc2c(C)cc(Cl)cc2c1=O | – | 1 | 25 | < 1 | 50 (≈ 158 µM) | >50
COc1c(-c2ccc(O)cc2)oc2cc(C(C)C)ccc2c1=O | – | – | 25 | – | – | –
COc1c(-c2ccc(O)cc2)oc2cc(Br)ccc2c1=O | – | 10 | 30 | < 1 | 30 (≈ 86.4 µM) | >30
COc1cc(O)c2c(=O)c(OC)c(-c3ccc(OC)c(OC)c3)oc2c1 [RETUSIN] | – | 1 | >50 | – | – | –
COc1ccc(-c2oc3cc(O)c(OC)c(O)c3c(=O)c2OC)cc1 [SANTIN] | – | 1 | 100 | – | – | –
COc1ccc(-c2oc3ccc(O)cc3c(=O)c2OC)cc1 | – | 1 | 100 | – | – | –
Cc1ccc2c(=O)c(N)c(-c3ccc(O)cc3)oc2c1 | – | – | – | – | 10 (≈ 37.4 µM) | –
